# Rows were chosen to be rich in hits. Some 3% of all compounds tested hit in one or more screens of this group.
# UCH37 inh = human UCH37 deubiquitinating enzyme inhibition | Q9Y5K5 | purified proteasome/UCH37, Ub-AMC cleavage fluorescence | inhibition, % (test concentration not listed) | 330,000 tested, 0.33% active | AID 588478;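 active means mean inhibition over replicate wells above about 20%, limit read from the data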
# Target sequence (Q9Y5K5 whole entry, looked up): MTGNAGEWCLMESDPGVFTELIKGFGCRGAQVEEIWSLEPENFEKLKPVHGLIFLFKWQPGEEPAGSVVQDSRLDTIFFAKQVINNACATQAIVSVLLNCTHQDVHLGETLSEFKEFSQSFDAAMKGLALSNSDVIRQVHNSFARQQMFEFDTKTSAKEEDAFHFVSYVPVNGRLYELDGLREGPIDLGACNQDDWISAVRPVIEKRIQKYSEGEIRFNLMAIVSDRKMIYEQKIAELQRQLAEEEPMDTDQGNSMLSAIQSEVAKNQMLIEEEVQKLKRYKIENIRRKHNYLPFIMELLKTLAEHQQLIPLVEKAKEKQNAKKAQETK
#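 assay system = human UCH37 enzyme supplied as purified proteasome complex | amount = proteasome at 0.15 nM in the dispensed enzyme solution | schedule = 30 min compound-proteasome preincubation then 25 min substrate reaction, room temperature | measured by = fluorescence, ex 355 nm, em 460 nm | benchmarks = no-proteasome wells (full inhibition) and compound-free wells (no inhibition)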
# UBC13 polyUb = inhibitors of human UBC13 polyubiquitin chain formation | P61088 | TR-FRET | inhibition, % at 20 µM | 330,000 tested, 0.47% active | AID 485273; in the data active means inhibition above about 45%, passing the limit was not always enough
# Target sequence (P61088 whole entry, looked up): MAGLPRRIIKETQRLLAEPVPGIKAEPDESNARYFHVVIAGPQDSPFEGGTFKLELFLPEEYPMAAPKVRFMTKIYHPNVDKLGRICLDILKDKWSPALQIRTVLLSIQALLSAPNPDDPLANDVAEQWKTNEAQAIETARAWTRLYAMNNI
# MEKK3 PB1 HTS = MEKK3-MEK5 PB1 interaction, increase or decrease. bead-based flow cytometry, Alexa488-MEK5 binding to MEKK3; actives lie on both sides; 0 = blocked by unlabeled MEK5, 100 = vehicle. binding response (% of control), % at 10 µM. 290,000 tested, 1.4% active. AID 1529;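 active means binding response more than 3 SD above or below the average of its plate-row segment, actives on both sides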;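 further: Alexa488 bead fluorescence after subtracting the streptavidin-only scavenger bead signal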
# MEKK2 WT-MEK5 = raises or lowers MEK5 binding to wildtype human MEKK2 PB1 domain. Q9Y2U5. bead flow cytometry, Alexa488-MEK5 binding to MEKK2 WT; actives lie on both sides. binding response (% of control), % at 10 µM. 290,000 tested, 1.1% active. AID 1531; in the data active means binding response below about 67% or above about 130%
# Apaf-1 inh = human Apaf-1 inhibition | O14727 | reconstituted apoptosome caspase-3 activity, DEVD-Rh110 fluorescence | inhibition, % at 20 µM | 330,000 tested, 0.71% active | AID 489030; active means inhibition of at least 40% at 20 µM
#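 detection = Rh110 fluorescence intensity | test system = biochemical Apaf-1 apoptosome reconstitution | also added = cytochrome c and DEVD-Rh110 substrate | schedule = 30 min plus 50 min, RT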
# MEKK2mut PB1 HTS = signal of MEK5 binding to mutant human MEKK2 PB1 domain. 290,000 tested, 0.35% active. percent response, % at 10 µM. AID 1530. bead flow cytometry, Alexa488-MEK5 binding to MEKK2 mutant; in the data active means percent response above about 24%, passing the limit was not always enough
# MEKK2wt confirm = raises or lowers MEK5 binding to wildtype human MEKK2, retest | shares compounds with MEKK3 PB1 HTS | bead flow cytometry, Alexa488-MEK5 binding to MEKK2 WT; actives lie on both sides | binding response (% of control), % at 10 µM | 5,900 tested, 2.4% active | AID 1892; in the data active means binding response below about 16% or above about 210%; inactive means in between
# MEKK2mut-MEK5 = signal of MEK5 binding to mutant human MEKK2, retest | bead flow cytometry, Alexa488-MEK5 binding to MEKK2 mutant | 5,900 tested, 2% active | AID 1893 | shares compounds with MEKK3 PB1 HTS | percent response, % at 10 µM; in the data active means percent response mostly above about 71%, no sharp cut-off; inactive means mostly below about 38%;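 further: higher means compound restores mutant binding toward wildtype level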
# MEKK3 confirm = confirmation of inhibitors of MEK5 binding to human MEKK3 | AID 1894 | 5,900 tested, 1.8% active | shares compounds with MEKK3 PB1 HTS | binding response (% of control), % at 10 µM | bead flow cytometry, Alexa488-MEK5 binding to MEKK3; hits give low values;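 active means binding response below 72% of control, or above a set upper limit, though filed actives all read lower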
# Hits are given with their value; n = inactive; x = no result given; [ ] = dose if it differs, or a comment.
SMILES,UCH37 inh,UBC13 polyUb,MEKK3 PB1 HTS,MEKK2 WT-MEK5,Apaf-1 inh,MEKK2mut PB1 HTS,MEKK2wt confirm,MEKK2mut-MEK5,MEKK3 confirm
Cc1noc(C)c1CSc1ncnc2sc3c(c12)CCC3,x,x,133.0,n,x,n,n,n,n
Cn1nc2c3cc(F)ccc3n(Cc3ccc(F)cc3)cc-2c1=O,n,n,n,n,n,n,x,x,x
CC(=NNC(=O)c1ccc(C)cc1C)c1ccc2c(c1)Nc1ccccc1S2,n,x,x,x,x,x,x,x,x
Cc1ccc(Nc2ccc(C(=O)O)cc2N)cc1,n,n,n,n,n,n,x,x,x
CCc1ccc(C(=O)c2cnc3ccc(OC)cc3c2N2CCN(CC)CC2)cc1,n,n,n,n,n,n,x,x,x
CC(/C=C/c1ccccc1)=N/NC(=O)c1nc2nc(C)cc(C)n2n1,x,n,130,n,n,n,n,n,n
O=c1cc(-c2ccc(F)cc2)oc2ccccc12,n,n,2.0[inhibitor],2.0[inhibitor],n,n,n,n,n
CC1Cc2nc(SCC(N)=O)n(C)c(=O)c2S1 (centres undefined),n,n,n,n,n,n,x,x,x
Cc1ccc2c(c1)c1c(n2CC(O)CNC(CO)(CO)CO)CCCC1 (centres undefined),n,n,n,n,n,n,x,x,x
O=C(CSC1CN(C(c2ccccc2)c2ccccc2)C1)N/N=C/c1ccc(Cl)cc1Cl,x,n,n,n,n,n,x,x,x
CCN(CC)CCn1c(SCC(=O)Nc2ccc(F)cc2)nc2c(sc3ccccc32)c1=O,n,n,n,n,n,n,x,x,x
CCS(=O)(=O)c1ccc(N=Nc2ccc(O)c3ncccc23)c(OC)c1,n,n,131,n,n,n,n,n,n
Cc1ccc(Nc2nc(CSc3nnc(-c4ccc(F)cc4)n3C)cs2)cc1,n,n,1.0[inhibitor],3.0[inhibitor],n,n,n,n,n
O=c1c2ccccc2c(C=NC2CCN(Cc3ccccc3)CC2)c(O)n1Cc1ccc2c(c1)OCO2,n,n,n,154.0,n,n,n,n,n
CCCC(=NNC(=O)c1cccc(Cl)c1)c1ccccc1,n,x,x,x,x,x,x,x,x
C1CCC(C23CC4CC(CC(C4)C2)C3)NC1 (centres undefined),n,n,123,n,n,n,n,n,n
O=C(C[n+]1cc(-c2ccc(Cl)cc2)n2c1CCC2)N1c2ccccc2Sc2ccccc21,n,n,n,157,n,n,n,n,n
Cc1nn(CC(=O)c2ccc(Br)s2)c(C)c1[N+](=O)[O-],n,n,46[inhibitor],n,n,n,n,n,n
Cc1ccc(Oc2nc(-c3ccccc3)ncc2S(C)(=O)=O)cc1,n,n,1.0[inhibitor],1.0[inhibitor],n,n,n,n,n
COc1ccc(-n2cc(CN3CCCC3)c(-c3cccc(F)c3)n2)cc1,n,n,n,n,n,n,x,x,x
COc1ccc(S(=O)(=O)NCc2ccco2)cc1C(=O)N1CCOCC1,n,n,n,n,n,n,x,x,x
COc1cc2c(cc1NC(=O)Nc1cccc(C)c1)oc1ccccc12,n,n,n,150,n,30,6.0[inhibitor],n,n
O=C(O)c1cc(O)ccc1NC(=O)c1cccc2ccccc12,n,n,132,n,n,n,n,n,n
CN(C)CCN=Cc1c(O)n(Cc2ccc3c(c2)OCO3)c(=O)c2ccccc12,n,n,n,n,n,n,x,x,x
O=C(N/N=C/c1cccc(NC(=O)c2ccc(Cl)cc2)c1)c1ccc(O)cc1,x,n,44[inhibitor],38[inhibitor],n,n,n,n,n
SMILES,UCH37 inh,UBC13 polyUb,MEKK3 PB1 HTS,MEKK2 WT-MEK5,Apaf-1 inh,MEKK2mut PB1 HTS,MEKK2wt confirm,MEKK2mut-MEK5,MEKK3 confirm
O=C(c1cc(-c2ccccn2)nc2ccc(Cl)cc12)N1CCN(CCc2ccccc2)CC1,n,n,-1.0[inhibitor],-4.0[inhibitor],n,n,n,n,n
COc1ccccc1NS(=O)(=O)c1ccc(C(N)=O)cc1,n,n,28[inhibitor],35[inhibitor],n,n,n,n,n
Cc1cc(C(=O)COC(=O)Cc2n[nH]c(=O)c3ccccc23)c(C)n1-c1cccc(C(F)(F)F)c1,n,n,136,n,n,n,n,n,n
Fc1ccc(CSc2nnc3ccc(-c4ccncc4)nn23)cc1,n,n,n,n,n,190,n,n,n
CCOc1ccc(-c2noc(COC)n2)cc1OC,n,n,n,n,n,n,x,x,x
CN(C)c1ccc(C(=O)NN2C(=O)c3ccccc3C2=O)cc1,n,n,132,n,n,n,n,n,n
Cc1ccc(S(=O)(=O)NCCC(=O)NCCN2CCCCCC2)cc1,n,n,n,227.0,n,54.0,n,n,n
CCCCC1=CC2=C(c3ccco3)C(=O)C(C)(OC(=O)c3ccc(OC)cc3)C(=O)C2=CN1CCN1CCOCC1 (centres undefined),n,n,n,142,n,n,n,n,n
COc1ccc(-c2ccc(/C=C3\C(=O)N(c4ccccc4)N=C3c3ccccc3)o2)c([N+](=O)[O-])c1,n,n,n,n,n,n,x,x,x
O=C(/C=C/c1ccc(F)cc1)NCCCN1CCN(CCCNC(=O)/C=C/c2ccc(F)cc2)CC1,n,n,n,146,n,n,n,n,n
c1ccc(CSc2nnc3ccc(-c4ccncc4)nn23)nc1,n,n,n,n,n,n,x,x,x
CC12CCC(C(=O)NNC(=O)c3ccc(F)cc3)(OC1=O)C2(C)C (centres undefined),n,n,n,n,n,n,x,x,x
CC(=O)c1cc2c(cc1NS(=O)(=O)c1ccccc1)OCO2,n,n,n,n,n,n,x,x,x
COC(=O)CC1C(=O)NCCN1C(=O)CSc1nnc(Nc2ccc(C)cc2)s1 (centres undefined),n,n,n,n,n,n,x,x,x
Cc1cc2c(=O)n(Cc3ccco3)c(SCC(=O)NCc3ccco3)nc2s1,n,n,2.0[inhibitor],2.0[inhibitor],n,n,n,n,n
COc1ccc(NC(=S)NCCc2ccccc2OC)c(OC)c1,n,n,n,n,n,n,x,x,x
Cc1[nH]c2ccccc2c1CN1CCC(Cc2ccccc2)CC1,n,n,n,145.0,n,n,n,n,n
CC(=O)Nc1cccc(NC(=S)Nc2cccc(Cl)c2C)c1,n,n,n,n,n,n,x,x,x
Cc1ccccc1NC(NC(=O)c1cccnc1)C(Cl)(Cl)Cl (centres undefined),n,n,132.0,n,n,n,n,n,n

# Bioassay records as filed in PubChem.
